ChEMBL document CHEMBL1136753, “Optimization of 2-phenylaminoimidazo[4,5-h]isoquinolin-9-ones: orally active inhibitors of lck kinase” (J Med Chem, 2003)
pEC50, pIC50: −log10 of the molar value.

What was measured:
Jurkat = assay: Inhibition of Calcium release in jurkat cells; type: functional, cell-based; conditions: Homo sapiens
Summary of the method: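 Jurkat cells loaded with Fluo-3, washed in HBSS with 1 mM CaCl₂, 1 mM MgCl₂, 10 mM HEPES, 2 mM probenecid, 1% FBS, pH 7.4. Final 3 × 10⁵ cells/mL. Compound added for 15 min at room temperature, then anti-CD3 (clone X35, final 0.25 µg/mL). FLIPR fluorescence followed for 13 min. Peak minus baseline plotted against concentration gives EC₅₀. Mean of two or more experiments in duplicate ± SD.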

[1] = molecular target: Tyrosine-protein kinase Lck (Homo sapiens, UniProt P06239); assay: Inhibition of p56 Lck tyrosine kinase
Chain of Tyrosine-protein kinase Lck (P06239 whole entry): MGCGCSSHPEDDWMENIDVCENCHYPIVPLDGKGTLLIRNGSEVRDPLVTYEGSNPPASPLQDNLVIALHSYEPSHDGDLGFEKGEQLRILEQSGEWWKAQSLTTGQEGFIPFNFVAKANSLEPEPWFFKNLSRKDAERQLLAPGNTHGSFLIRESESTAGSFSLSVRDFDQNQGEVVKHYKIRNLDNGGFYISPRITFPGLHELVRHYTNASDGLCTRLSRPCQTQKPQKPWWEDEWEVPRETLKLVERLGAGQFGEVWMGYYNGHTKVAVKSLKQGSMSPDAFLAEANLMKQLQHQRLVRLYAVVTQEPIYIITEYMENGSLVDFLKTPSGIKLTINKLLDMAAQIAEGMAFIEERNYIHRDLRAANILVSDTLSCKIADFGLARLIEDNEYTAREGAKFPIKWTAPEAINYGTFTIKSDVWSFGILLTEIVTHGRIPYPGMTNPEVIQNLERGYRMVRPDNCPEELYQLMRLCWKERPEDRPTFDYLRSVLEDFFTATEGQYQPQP

tissue or blood = type: functional, tissue-based; conditions: Homo sapiens
Homo sapiens = organism: Homo sapiens; assay: Inhibition of IL-2 production in human whole blood; type: functional
[2] = molecular target: c-Jun N-terminal kinase, JNK (Homo sapiens, UniProt P45983+P53779+P45984); assay: Inhibition of c-Jun N-terminal kinase; type: protein assay
Summary of the method: (§1)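 Serine/threonine kinase panel run through the Dundee consortium with ATP at 100 µM. IC₅₀ values are reported.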

[3] = molecular target: Receptor tyrosine-protein kinase erbB-2 (Homo sapiens, UniProt P04626); assay: Inhibition of Protein kinase HER-2
Summary of the method: (§2)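 DELFIA tyrosine kinase assay on neutravidin-coated plates. Substrate is biotinylated poly-Glu₄-Tyr₁, with ATP at or below Km. Compounds are tested in 10-point dose response. After 45 min at room temperature, Eu-labelled anti-phosphotyrosine is added and time-resolved fluorescence is read (ex 360/em 620 nm). IC₅₀ is the mean of ≥2 determinations in duplicate.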

[4] = molecular target: Cyclin-dependent kinase 4 (Homo sapiens, UniProt P11802); assay: Inhibition of Cyclin-dependent kinase 4; summary of the method: as §1
Protein kinase C (PKC) = assay: Inhibition of Protein kinase C; type: protein assay; summary of the method: as §1
[5] = molecular target: 3-phosphoinositide-dependent protein kinase 1 (Homo sapiens, UniProt O15530); assay: Inhibition of Phospho-inositide dependent kinase 1 (PDK1); summary of the method: as §1
[6] = molecular target: MAP kinase-activated protein kinase 5 (Homo sapiens, UniProt Q8IW41); assay: Inhibition of Protein kinase PRAK
Summary of the method: (§3)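 Run externally by the Dundee consortium kinase panel with 100 µM ATP. IC50 values in µM.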

[7] = molecular target: AMP-activated protein kinase, AMPK; assay: Inhibition of AMP-activated Protein Kinase; type: protein-complex assay; summary of the method: as §1
[8] = Inhibition of Platelet-derived growth factor receptor
Summary of the method: (§4)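 DELFIA tyrosine kinase assay: enzyme at 0.8 nM final, biotin-poly-Glu₄-Tyr₁ substrate, 1 µM final ATP. Ten-point dilutions from 1 µg/mL final, 45 min at room temperature. Phosphotyrosine read by Eu-anti-phosphotyrosine time-resolved fluorescence. IC₅₀ is the mean of two or more determinations in duplicate.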

[9] = molecular target: Inhibitor of nuclear factor kappa-B kinase subunit alpha (Homo sapiens, UniProt O15111); assay: Inhibition of IKK alpha kinase; summary of the method: as §1
[10] = molecular target: Tyrosine-protein kinase Lyn (Homo sapiens, UniProt P07948); assay: Inhibition of Protein tyrosine kinase Lyn; summary of the method: as §2
[11] = molecular target: Cyclin-dependent kinase 2 (Homo sapiens, UniProt P24941); assay: Inhibition of Cyclin-dependent kinase 2; summary of the method: as §1
[12] = molecular target: Serine/threonine-protein kinase Chk1 (Homo sapiens, UniProt O14757); assay: Inhibition of Serine/threonine-protein kinase Chk1; summary of the method: as §3
[13] = Inhibition of PHK phosphorylase kinase
[14] = molecular target: Glycogen synthase kinase-3 beta (Homo sapiens, UniProt P49841); assay: Inhibition of Glycogen synthase kinase-3 beta; summary of the method: as §1
[15] = molecular target: Rho-associated protein kinase 2 (Homo sapiens, UniProt O75116); assay: Inhibition of Protein kinase ROCK2; summary of the method: as §1
Chain of Rho-associated protein kinase 2 (O75116 whole entry): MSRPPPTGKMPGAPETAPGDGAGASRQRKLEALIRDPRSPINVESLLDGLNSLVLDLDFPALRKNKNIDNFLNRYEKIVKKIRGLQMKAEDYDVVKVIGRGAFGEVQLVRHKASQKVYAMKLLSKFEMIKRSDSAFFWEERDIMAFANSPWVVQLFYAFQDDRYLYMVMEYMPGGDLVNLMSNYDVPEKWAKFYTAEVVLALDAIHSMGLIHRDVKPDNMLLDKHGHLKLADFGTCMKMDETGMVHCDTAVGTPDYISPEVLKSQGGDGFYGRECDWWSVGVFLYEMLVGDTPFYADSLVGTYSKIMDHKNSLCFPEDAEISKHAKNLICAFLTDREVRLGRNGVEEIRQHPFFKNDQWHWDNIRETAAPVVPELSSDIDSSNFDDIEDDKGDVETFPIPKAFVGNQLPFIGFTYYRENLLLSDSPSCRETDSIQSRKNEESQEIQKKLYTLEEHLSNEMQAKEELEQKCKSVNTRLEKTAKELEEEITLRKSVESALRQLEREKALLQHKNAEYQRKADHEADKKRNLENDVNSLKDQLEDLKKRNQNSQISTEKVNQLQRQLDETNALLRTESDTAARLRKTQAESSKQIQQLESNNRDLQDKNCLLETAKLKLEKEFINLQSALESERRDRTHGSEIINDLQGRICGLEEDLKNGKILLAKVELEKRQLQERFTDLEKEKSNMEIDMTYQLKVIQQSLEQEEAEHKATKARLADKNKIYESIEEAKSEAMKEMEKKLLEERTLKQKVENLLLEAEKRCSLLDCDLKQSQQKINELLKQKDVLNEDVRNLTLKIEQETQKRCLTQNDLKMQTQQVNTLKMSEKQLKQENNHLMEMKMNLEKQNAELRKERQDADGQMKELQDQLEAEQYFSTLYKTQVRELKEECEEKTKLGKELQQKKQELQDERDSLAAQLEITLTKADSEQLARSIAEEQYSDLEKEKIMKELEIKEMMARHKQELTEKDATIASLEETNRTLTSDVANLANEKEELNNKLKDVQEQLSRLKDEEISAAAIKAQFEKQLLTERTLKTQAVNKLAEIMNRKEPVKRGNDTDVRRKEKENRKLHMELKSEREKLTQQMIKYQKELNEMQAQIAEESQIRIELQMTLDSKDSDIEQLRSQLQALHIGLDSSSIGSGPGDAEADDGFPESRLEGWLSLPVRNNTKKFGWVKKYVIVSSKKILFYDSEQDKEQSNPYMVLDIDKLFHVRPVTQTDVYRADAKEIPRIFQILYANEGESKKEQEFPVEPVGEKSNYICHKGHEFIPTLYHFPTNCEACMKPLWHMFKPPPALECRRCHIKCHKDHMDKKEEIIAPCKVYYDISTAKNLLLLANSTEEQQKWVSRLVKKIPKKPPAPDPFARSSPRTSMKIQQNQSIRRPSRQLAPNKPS

[16] = molecular target: Ribosomal protein S6 kinase (P70S6K) (Homo sapiens, UniProt P23443+Q9UBS0); assay: Inhibition of Ribosomal protein S6 kinase (P70S6K kinase); type: protein-complex assay; summary of the method: as §1
[17] = molecular target: Tyrosine-protein kinase CSK (Homo sapiens) (UniProt P41240); assay: Inhibition of Csk tyrosine kinase; conditions: concentration not given here; summary of the method: as §4
[18] = Inhibition of Calcium/calmodulin-dependent protein kinase
[19] = molecular target: Vascular endothelial growth factor receptor (Homo sapiens, UniProt P17948+P35916+P35968); assay: Inhibition of Vascular endothelial growth factor receptor; type: protein assay; summary of the method: as §2
Insulin receptor = Insulin receptor (Homo sapiens, UniProt P06213); assay: Inhibition of Insulin receptor; summary of the method: as §2
Casein kinase II = Casein kinase II (Homo sapiens, UniProt P19784+P67870+P68400); assay: Inhibition of Casein kinase II; type: protein-complex assay; summary of the method: as §1
[20] = molecular target: Proto-oncogene tyrosine-protein kinase Src (Homo sapiens, UniProt P12931); assay: Inhibition of Src protein tyrosine kinase; summary of the method: as §2
[21] = molecular target: cAMP-dependent protein kinase (PKA) (Homo sapiens, UniProt P22694+P17612+P22612); assay: Inhibition of Protein kinase A (PKA); type: protein assay; summary of the method: as §1
[22] = molecular target: Ribosomal protein S6 kinase alpha-5 (Homo sapiens, UniProt O75582); assay: Inhibition of MSK-1 kinase; summary of the method: as §3
[23] = molecular target: Serine/threonine-protein kinase Sgk1 (Homo sapiens, UniProt O00141); assay: Inhibition of Serum/glucocorticoid regulated kinase; summary of the method: as §1
Chain of Serine/threonine-protein kinase Sgk1 (O00141 whole entry): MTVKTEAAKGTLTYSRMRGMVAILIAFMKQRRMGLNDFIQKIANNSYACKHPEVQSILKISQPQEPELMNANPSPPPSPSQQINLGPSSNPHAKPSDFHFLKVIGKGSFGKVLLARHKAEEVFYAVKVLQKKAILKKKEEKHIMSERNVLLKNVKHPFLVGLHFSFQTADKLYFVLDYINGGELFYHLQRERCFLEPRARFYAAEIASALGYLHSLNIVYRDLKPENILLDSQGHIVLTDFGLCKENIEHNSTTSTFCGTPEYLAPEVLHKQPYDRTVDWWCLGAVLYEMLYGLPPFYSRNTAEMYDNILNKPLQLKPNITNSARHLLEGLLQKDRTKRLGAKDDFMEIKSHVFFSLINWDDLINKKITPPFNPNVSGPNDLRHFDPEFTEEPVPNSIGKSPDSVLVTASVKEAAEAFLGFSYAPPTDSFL

[24] = molecular target: Tyrosine-protein kinase SYK (Homo sapiens, UniProt P43405); assay: Inhibition of Syk protein tyrosine kinase; summary of the method: as §2
[25] = molecular target: MAP kinase-activated protein kinase 2 (Homo sapiens, UniProt P49137); assay: Inhibition of MAP kinase-activated protein kinase 1b/MAP kinase-activated protein kinase 2; summary of the method: as §1
[26] = molecular target: Mitogen-activated protein kinase; ERK1/ERK2 (Homo sapiens, UniProt P27361+P28482); assay: Inhibition of Mitogen-activated protein kinase; type: protein assay; summary of the method: as §1
[27] = molecular target: Tyrosine-protein kinase ITK/TSK (Homo sapiens, UniProt Q08881); assay: Inhibition of IL-2-inducible T-cell kinase (Itk kinase) was measured using DELFIA (dissociation enhanced lanthanide fluoroimmunoassay); summary of the method: as §2
Chain of Tyrosine-protein kinase ITK/TSK (Q08881 whole entry): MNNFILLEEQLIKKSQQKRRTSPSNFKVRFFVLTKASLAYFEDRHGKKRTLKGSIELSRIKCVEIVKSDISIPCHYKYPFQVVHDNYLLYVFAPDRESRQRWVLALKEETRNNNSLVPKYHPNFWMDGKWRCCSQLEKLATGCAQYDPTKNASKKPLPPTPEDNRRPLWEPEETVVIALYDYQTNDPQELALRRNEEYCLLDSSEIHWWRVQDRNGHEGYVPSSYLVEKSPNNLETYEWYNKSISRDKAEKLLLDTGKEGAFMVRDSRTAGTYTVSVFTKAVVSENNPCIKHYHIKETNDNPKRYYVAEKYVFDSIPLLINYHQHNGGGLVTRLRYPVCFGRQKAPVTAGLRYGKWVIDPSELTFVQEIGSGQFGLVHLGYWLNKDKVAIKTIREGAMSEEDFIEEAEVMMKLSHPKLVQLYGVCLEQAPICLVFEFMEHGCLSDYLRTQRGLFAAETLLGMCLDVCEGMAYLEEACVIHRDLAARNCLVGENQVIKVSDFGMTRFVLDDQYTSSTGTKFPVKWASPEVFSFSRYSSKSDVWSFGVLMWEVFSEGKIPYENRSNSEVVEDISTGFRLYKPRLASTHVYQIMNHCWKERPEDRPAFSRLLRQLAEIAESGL

[28] = molecular target: RAC-alpha serine/threonine-protein kinase (Homo sapiens, UniProt P31749); assay: Inhibition of Protein kinase B alpha; summary of the method: as §1
Chain of RAC-alpha serine/threonine-protein kinase (P31749 whole entry): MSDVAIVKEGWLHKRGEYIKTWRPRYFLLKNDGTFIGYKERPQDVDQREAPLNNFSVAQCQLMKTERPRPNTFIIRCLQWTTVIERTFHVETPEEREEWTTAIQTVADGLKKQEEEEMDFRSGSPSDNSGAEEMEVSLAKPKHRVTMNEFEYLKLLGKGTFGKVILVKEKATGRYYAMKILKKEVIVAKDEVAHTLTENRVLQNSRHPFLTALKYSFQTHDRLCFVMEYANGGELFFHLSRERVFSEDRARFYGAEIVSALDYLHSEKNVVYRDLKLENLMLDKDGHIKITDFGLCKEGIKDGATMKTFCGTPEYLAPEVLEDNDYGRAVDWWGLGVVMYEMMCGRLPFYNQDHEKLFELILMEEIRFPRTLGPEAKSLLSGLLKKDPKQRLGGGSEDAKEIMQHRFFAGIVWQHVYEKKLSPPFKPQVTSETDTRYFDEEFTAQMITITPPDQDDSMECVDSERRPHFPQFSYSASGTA

[29] = molecular target: Tyrosine-protein kinase ZAP-70 (Homo sapiens, UniProt P43403); assay: Inhibition of Zeta-chain (TCR) associated protein kinase 70 kDa (ZAP-70)
Summary of the method: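 Kinase-panel IC50 with ATP at or below the Km of each listed kinase. Each value is the mean of two or more separate determinations, each in duplicate.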

[30] = molecular target: Inhibitor of nuclear factor kappa-B kinase subunit beta (Homo sapiens, UniProt O14920); assay: Inhibition of IKK beta kinase; summary of the method: as §1
[31] = Inhibition of Insulin-like growth factor receptor; summary of the method: as §4
[32] = molecular target: Hepatocyte growth factor receptor (Homo sapiens, UniProt P08581); assay: Inhibition of Hepatocyte growth factor receptor; type: cell-based; summary of the method: as §2
Chain of Hepatocyte growth factor receptor (P08581 whole entry): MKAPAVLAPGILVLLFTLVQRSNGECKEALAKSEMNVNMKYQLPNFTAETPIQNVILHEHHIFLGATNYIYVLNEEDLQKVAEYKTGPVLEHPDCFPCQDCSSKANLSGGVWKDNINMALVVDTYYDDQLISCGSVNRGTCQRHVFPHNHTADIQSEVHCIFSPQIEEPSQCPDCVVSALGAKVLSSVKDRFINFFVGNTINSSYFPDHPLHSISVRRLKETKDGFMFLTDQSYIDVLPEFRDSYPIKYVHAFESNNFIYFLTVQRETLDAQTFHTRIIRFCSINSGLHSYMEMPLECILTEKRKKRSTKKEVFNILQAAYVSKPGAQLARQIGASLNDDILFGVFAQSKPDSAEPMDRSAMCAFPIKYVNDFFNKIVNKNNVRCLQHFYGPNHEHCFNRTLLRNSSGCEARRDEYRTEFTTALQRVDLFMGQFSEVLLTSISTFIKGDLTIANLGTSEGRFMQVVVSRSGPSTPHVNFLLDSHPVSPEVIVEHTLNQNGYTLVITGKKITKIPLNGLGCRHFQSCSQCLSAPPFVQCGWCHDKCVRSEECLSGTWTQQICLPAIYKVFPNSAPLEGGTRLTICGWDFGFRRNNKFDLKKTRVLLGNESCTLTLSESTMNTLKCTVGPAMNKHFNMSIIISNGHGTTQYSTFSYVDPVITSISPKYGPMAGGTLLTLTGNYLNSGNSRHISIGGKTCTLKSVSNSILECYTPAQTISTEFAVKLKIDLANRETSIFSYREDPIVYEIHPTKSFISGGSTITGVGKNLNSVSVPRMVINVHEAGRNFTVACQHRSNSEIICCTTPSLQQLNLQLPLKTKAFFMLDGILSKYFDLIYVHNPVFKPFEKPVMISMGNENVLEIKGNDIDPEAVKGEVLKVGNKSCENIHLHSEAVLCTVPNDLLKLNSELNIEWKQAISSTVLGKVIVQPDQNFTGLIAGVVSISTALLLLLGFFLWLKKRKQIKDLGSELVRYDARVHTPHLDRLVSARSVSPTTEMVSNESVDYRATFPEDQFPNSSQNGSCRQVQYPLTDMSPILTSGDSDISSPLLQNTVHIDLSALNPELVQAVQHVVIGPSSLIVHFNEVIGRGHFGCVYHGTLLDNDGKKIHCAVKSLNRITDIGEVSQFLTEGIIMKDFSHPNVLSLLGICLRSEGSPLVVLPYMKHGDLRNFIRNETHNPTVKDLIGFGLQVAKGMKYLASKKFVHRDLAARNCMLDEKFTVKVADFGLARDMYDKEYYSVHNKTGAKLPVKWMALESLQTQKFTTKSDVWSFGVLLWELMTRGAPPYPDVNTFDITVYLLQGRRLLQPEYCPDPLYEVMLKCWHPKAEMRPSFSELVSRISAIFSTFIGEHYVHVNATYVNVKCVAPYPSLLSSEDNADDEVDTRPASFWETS

For Cc1nc(O)c2c(ccc3nc(Nc4c(Cl)cccc4Cl)n(C)c32)c1CCC(=O)N1CCOCC1, the pEC50 (Jurkat) was 6.57 and the pIC50 [1] was 6.92.
Cc1c(/C=C/CN)nc(O)c2c1ccc1nc(Nc3c(Cl)cccc3Cl)n(C)c12 gave a pEC50 (tissue or blood) of 6.04, a pEC50 (Jurkat) of 7.68 and a pIC50 [1] of 8.70. For the same molecule, the pEC50 (Homo sapiens) was 5.48.
With Cc1nc(O)c2c(ccc3nc(Nc4c(Cl)cccc4Cl)n(C)c32)c1CCN1CCOCC1 the pEC50 (Jurkat) was 6.57 and the pIC50 [1] was 7.52.
Cc1nc(O)c2c(ccc3nc(Nc4c(Cl)cccc4Cl)n(C)c32)c1CC(=O)N1CCCC1 gave a pEC50 (Jurkat) of 6.57 and a pIC50 [1] of 6.13.
In the case of CCN(CC)C/C=C/c1nc(O)c2c(ccc3nc(Nc4c(Cl)cccc4Cl)n(C)c32)c1C, the IC50 [2] was over 1000 nM, the pIC50 [3] was under 5.00 and the pIC50 [4] was under 4.00. It also gave an IC50 (Protein kinase C (PKC)) of over 300000 nM, a pEC50 (tissue or blood) of 6.89 and a pIC50 [5] of under 6.00. It also gave a pIC50 [6] of under 6.00, a pIC50 [7] of under 6.00 and a pIC50 [8] of 8.10. It also gave a pEC50 (Jurkat) of 8.15, a pIC50 [9] of 4.30 and a pIC50 [10] of 8.70. It also gave a pIC50 [11] of under 6.00, a pIC50 [12] of under 6.00 and a pIC50 [13] of under 6.00. It also gave a pIC50 [14] of under 6.00, a pIC50 [15] of under 6.00 and a pIC50 [16] of under 6.00. For the same molecule, the inhibition [17] was 87%, the pIC50 [18] was under 4.00 and the IC50 [19] was over 100000 nM. It also gave a pIC50 (Insulin receptor) of under 4.00, a pIC50 (Casein kinase II) of under 6.00 and a pIC50 [20] of 9.70. It also gave an IC50 [21] of over 100000 nM, a pIC50 [22] of under 6.00 and a pIC50 [23] of under 6.00. For the same molecule, the pIC50 [24] was under 4.40, the pIC50 [25] was under 6.00 and the IC50 [26] was over 30000 nM. It also gave a pIC50 [27] of under 5.00, a pIC50 [28] of under 6.00 and a pIC50 [29] of 6.40. For the same molecule, the pIC50 [30] was 4.30, the pIC50 [31] was under 4.00 and the pEC50 (Homo sapiens) was 5.74. The pIC50 [32] was under 4.00.
For CCNC/C=C/c1nc(O)c2c(ccc3nc(Nc4c(Cl)cccc4Cl)n(C)c32)c1C, the pEC50 (Jurkat) was 8.05 and the pIC50 [1] was 8.70.
In the case of Cc1nc(O)c2c(ccc3c2nc(Nc2c(Cl)cccc2Cl)n3C)c1C, the pIC50 [1] was under 5.70.
With Cc1c(C=O)nc(O)c2c1ccc1nc(Nc3c(Cl)cccc3Cl)n(C)c12 the pEC50 (Jurkat) was 6.35 and the pIC50 [1] was 6.77.
Cc1nc(O)c2c(ccc3[nH]c(Nc4c(Cl)cccc4Cl)nc32)c1C showed a pEC50 (Jurkat) of 6.74 and a pIC50 [1] of 6.96.
Molecule Cc1nc(O)c2c(cc(CNCCO)c3nc(Nc4c(Cl)cccc4Cl)n(C)c32)c1C has a pEC50 (Jurkat) of 6.92 and a pIC50 [1] of 7.59.
CCc1nc(O)c2c(ccc3nc(Nc4c(Cl)cccc4Cl)n(C)c32)c1C showed a pEC50 (Jurkat) of 7.10 and a pIC50 [1] of 6.11.
With Cc1c(/C=C/CN2CCOCC2)nc(O)c2c1ccc1nc(Nc3c(Cl)cccc3Cl)n(C)c12 the pEC50 (tissue or blood) was 6.77, the pEC50 (Jurkat) was 7.52 and the pIC50 [1] was 8.40.
Molecule COC(=O)CCc1nc(O)c2c(ccc3nc(Nc4c(Cl)cccc4Cl)n(C)c32)c1C has a pEC50 (Jurkat) of 6.64 and a pIC50 [1] of 6.44.
For COC(=O)/C=C/c1nc(O)c2c(ccc3nc(Nc4c(Cl)cccc4Cl)n(C)c32)c1C, the pEC50 (Jurkat) was 7.15 and the pIC50 [1] was 7.07.
Work on CCOC(=O)Cc1c(C)nc(O)c2c1ccc1nc(Nc3c(Cl)cccc3Cl)n(C)c12 yielded a pEC50 (Jurkat) of 6.85 and a pIC50 [1] of 6.15.
COc1ccc(CNCc2cc3c(C)c(C)nc(O)c3c3c2nc(Nc2c(Cl)cccc2Cl)n3C)cc1 showed a pEC50 (Jurkat) of 6.30 and a pIC50 [1] of 6.74.
Molecule Cc1c(/C=C/CO)nc(O)c2c1ccc1nc(Nc3c(Cl)cccc3Cl)n(C)c12 has a pEC50 (Jurkat) of 8.10 and a pEC50 (Homo sapiens) of 5.52.
